Results published in ChEMBL document CHEMBL1150669, “Isolation and characterization of novel oligosaccharides related to Ziracin” (2002).

Legend:
Type in all cases: functional
[1] = test system: Staphylococcus aureus; assay: Antimicrobial activity against Staphylococcus aureus at 20 ug/8 mm disk at pH 8 by agar diffusion method
Summary of the method: (§1)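 Agar disk diffusion against S. aureus. Samples dissolved at 1 mg/mL in CH2Cl2/MeOH (95:5 v/v), plus a 10-fold dilution in the same vehicle; 20 µL of each applied to 8 mm paper disks and air-dried 30 min. Disks placed on S. aureus-seeded agar at pH 7 and pH 8, incubated overnight at 35 °C. Read-out: inhibition zone diameter (mm).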

[2] = test system: Staphylococcus aureus; assay: Antimicrobial activity against Staphylococcus aureus at 2 ug/8 mm disk at pH 8 by agar diffusion method; summary of the method: as §1
[3] = test system: Staphylococcus aureus; assay: Antimicrobial activity against Staphylococcus aureus at 20 ug/8 mm disk at pH 7 by agar diffusion method; summary of the method: as §1
[4] = test system: Staphylococcus aureus; assay: Antimicrobial activity against Staphylococcus aureus at 2 ug/8 mm disk at pH 7 by agar diffusion method; summary of the method: as §1

| SMILES | inhibition zone (IZ) [1] | inhibition zone (IZ) [2] | inhibition zone (IZ) [3] | inhibition zone (IZ) [4] |
| --- | --- | --- | --- | --- |
| COC[C@H]1O[C@@H](O[C@@H]2OC[C@@H]3O[C@@]4(OC[C@@H](OC(=O)c5c(C)cc(O)cc5O)[C@@H]5OCO[C@H]54)O[C@H]3[C@H]2O)[C@@H](OC)[C@@H](O)[C@@H]1O[C@@H]1O[C@H](C)[C@H](OC)[C@H](O[C@@H]2O[C@H](C)[C@H]3O[C@]4(C[C@@H](O)[C@H](O[C@H]5C[C@@H](O[C@H]6C[C@](C)([N+](=O)[O-])[C@@H](OC)[C@H](C)O6)[C@H](OC(=O)c6c(C)cc(O)c(Cl)c6O)[C@@H](C)O5)[C@@H](C)O4)O[C@]3(C)[C@@H]2O)[C@H]1O | 18 mm | 16 mm | 22 mm | 17 mm |
| COC[C@H]1O[C@@H](O[C@@H]2OC[C@@H]3O[C@@]4(OC[C@@H](OC(=O)c5c(C)cc(O)cc5O)[C@@H]5OCO[C@H]54)O[C@H]3[C@H]2O)[C@@H](OC)[C@@H](O)[C@@H]1O[C@@H]1O[C@H](C)[C@H](OC)[C@H](O[C@@H]2O[C@H](C)[C@H]3O[C@]4(C[C@@H](O)[C@H](O[C@H]5C[C@@H](O[C@H]6C[C@](C)([N+](=O)[O-])[C@@H](OC)[C@H](C)O6)[C@H](OC(=O)c6c(C)cc(O)c(Cl)c6OC)[C@@H](C)O5)[C@@H](C)O4)O[C@]3(C)[C@@H]2O)[C@H]1O | 17 mm | 16 mm | 20 mm | 17 mm |
| COC[C@H]1O[C@@H](O[C@@H]2OC[C@@H]3O[C@@]4(OC[C@@H](OC(=O)c5c(C)cc(O)cc5O)[C@@H]5OCO[C@H]54)O[C@H]3[C@H]2O)[C@@H](OC)[C@@H](O)[C@@H]1O[C@@H]1O[C@H](C)[C@H](OC)[C@H](O[C@@H]2O[C@H](C)[C@H]3O[C@]4(C[C@@H](O)[C@H](O[C@H]5C[C@@H](O[C@H]6C[C@](C)([N+](=O)[O-])[C@@H](O)[C@H](C)O6)[C@H](OC(=O)c6c(C)c(Cl)c(O)c(Cl)c6OC)[C@@H](C)O5)[C@@H](C)O4)O[C@]3(C)[C@@H]2O)[C@H]1O | 20 mm | 18 mm | 23 mm | 20 mm |
| COC[C@H]1O[C@@H](O[C@@H]2OC[C@@H]3O[C@@]4(OC[C@@H](OC(=O)c5c(C)cc(O)cc5O)[C@H](OC=O)[C@H]4O)O[C@H]3[C@H]2O)[C@@H](OC)[C@@H](O)[C@@H]1O[C@@H]1O[C@H](C)[C@H](OC)[C@H](O[C@@H]2O[C@H](C)[C@H]3O[C@]4(C[C@@H](O)[C@H](O[C@H]5C[C@@H](O[C@H]6C[C@](C)([N+](=O)[O-])[C@@H](OC)[C@H](C)O6)[C@H](OC(=O)c6c(C)c(Cl)c(O)c(Cl)c6OC)[C@@H](C)O5)[C@@H](C)O4)O[C@]3(C)[C@@H]2O)[C@H]1O | 18 mm | 15 mm | 21 mm | 17 mm |
| COC[C@H]1O[C@@H](O[C@@H]2OC[C@@H]3O[C@@]4(OC[C@@H](OC(=O)c5c(C)cc(O)cc5O)[C@@H]5OCO[C@H]54)O[C@H]3[C@H]2O)[C@@H](OC)[C@@H](O)[C@@H]1O | 8 mm | 8 mm | 10 mm | 8 mm |
| COC[C@H]1O[C@@H](O[C@@H]2OC[C@@H]3O[C@@]4(OC[C@@H](OC(=O)c5c(C)cc(O)cc5O)[C@@H]5OCO[C@H]54)O[C@H]3[C@H]2O)[C@@H](OC)[C@@H](O)[C@@H]1O[C@@H]1O[C@H](C)[C@H](OC)[C@H](O[C@@H]2O[C@H](C)[C@H]3O[C@]4(C[C@@H](O)[C@H](O[C@H]5C[C@@H](O[C@H]6C[C@](C)([N+](=O)[O-])[C@@H](OC)[C@H](C)O6)[C@H](OC(=O)c6c(C)c(Cl)c(O)c(Cl)c6OC)[C@@H](C)O5)[C@@H](C)O4)O[C@]3(C)[C@@H]2O)[C@H]1O [EVERNIMICIN] | 21 mm | 19 mm | 26 mm | 23 mm |
